Reference: ChEMBL document CHEMBL1811848 (Bioorg Med Chem Lett, 2011)
The source made the active and inactive calls. No cut-off for these calls is given here.

Columns and labels:
[1] = target: T1, Peroxisome proliferator-activated receptor alpha (Homo sapiens) (UniProt Q07869); assay: Transactivation of human PPARalpha expressed in human HepG2 cells co-transfected with PPRE3-TK-Luc by luciferase reporter gene assay relative to WY14643; assay type: cell-based
T1 sequence (whole entry): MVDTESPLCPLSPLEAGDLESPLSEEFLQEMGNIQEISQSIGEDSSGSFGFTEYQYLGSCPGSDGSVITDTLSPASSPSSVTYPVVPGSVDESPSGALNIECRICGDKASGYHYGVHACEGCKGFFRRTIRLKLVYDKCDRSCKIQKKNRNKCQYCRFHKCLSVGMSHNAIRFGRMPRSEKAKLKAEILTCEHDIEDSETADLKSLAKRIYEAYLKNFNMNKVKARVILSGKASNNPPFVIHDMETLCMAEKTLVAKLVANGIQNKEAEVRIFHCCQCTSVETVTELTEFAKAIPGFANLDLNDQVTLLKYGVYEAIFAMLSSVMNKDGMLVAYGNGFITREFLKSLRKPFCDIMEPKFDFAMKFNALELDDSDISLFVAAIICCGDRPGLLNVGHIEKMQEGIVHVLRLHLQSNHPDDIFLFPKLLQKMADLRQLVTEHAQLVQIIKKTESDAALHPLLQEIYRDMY
Procedure, shortened: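 Same HepG2 hPPARα or hPPARγ / PPRE3-TK-luc luciferase transactivation assay. Efficacy expressed as percent of maximal response, normalized to 100% for the reference agonist: WY-14643 for α, rosiglitazone for γ.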

[2] = target: T2, Peroxisome proliferator-activated receptor delta (Homo sapiens) (UniProt Q03181); assay: Transactivation of human PPARdelta expressed in human HepG2 cells co-transfected with PPRE3-TK-Luc by luciferase reporter gene assay; assay type: cell-based
T2 sequence (whole entry): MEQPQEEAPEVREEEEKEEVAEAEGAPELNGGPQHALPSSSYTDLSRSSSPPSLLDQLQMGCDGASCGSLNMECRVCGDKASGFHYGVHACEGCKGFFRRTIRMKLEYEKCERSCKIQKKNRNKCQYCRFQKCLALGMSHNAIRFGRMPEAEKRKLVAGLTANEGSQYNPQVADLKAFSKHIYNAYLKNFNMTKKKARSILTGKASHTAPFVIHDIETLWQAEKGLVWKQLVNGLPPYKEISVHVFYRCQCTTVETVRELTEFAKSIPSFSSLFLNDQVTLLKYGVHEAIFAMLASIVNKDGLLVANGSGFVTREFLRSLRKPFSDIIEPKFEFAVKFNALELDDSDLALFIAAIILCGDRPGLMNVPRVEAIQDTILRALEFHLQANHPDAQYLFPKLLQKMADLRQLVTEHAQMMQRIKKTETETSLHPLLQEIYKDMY
Procedure, shortened: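 HepG2 cells transfected with pSG5 vector carrying hPPARα, hPPARγ or hPPARδ cDNA, co-transfected with PPRE3-TK-luc. Firefly luciferase activity measured with a commercial kit. β-galactosidase activity read on an ELISA reader. Controls: WY14643 (α), rosiglitazone (γ), GW501516 (δ).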

[3] = Half life in fasting Wistar rat at 30 mg/kg, po; assay type: ADME, organism-based; set-up: dose 30 mg/kg, route oral; conditions: in vivo
Procedure, shortened: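 Fasted male Wistar rats received one oral dose of 30 mg/kg. Plasma Cmax, T1/2 and Tmax are reported as mean ± SD of n = 3.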

Mus musculus [4] = assay: Hypolipidemic activity in db/db mouse assessed as reduction in triglyceride level at 0.003 mg/kg, po; assay type: functional; set-up: scale not given: the % may be the effect or the level left
Mus musculus [5] = assay: Antihyperglycemic activity in db/db mouse assessed as reduction in plasma glucose level at 0.003 mg/kg, po; assay type: functional; set-up: scale not given: the % may be the effect or the level left
Mus musculus [6] = assay: Antihyperglycemic activity in db/db mouse assessed as reduction in plasma glucose level at 3 mg/kg, po; assay type: functional; set-up: scale not given: the % may be the effect or the level left
Rattus norvegicus [7] = assay: Toxicity in male Wistar rat assessed as spleen to body weight ratio at 3 mg/kg, po measured after 28 days (reference value: 0.215 +/- 0.007); assay type: organism-based; set-up: dose 3 mg/kg, route oral; conditions: in vivo, 672 h
Rattus norvegicus [8] = assay: Toxicity in male Wistar rat assessed as spleen to body weight ratio at 30 mg/kg, po measured after 28 days (reference value: 0.215 +/- 0.007); assay type: organism-based; set-up: dose 30 mg/kg, route oral; conditions: in vivo, 672 h
Rattus norvegicus [9] = assay: Toxicity in male Wistar rat assessed as adrenal to body weight ratio at 30 mg/kg, po measured after 28 days (reference value: 0.018 +/- 0.001); assay type: organism-based; set-up: dose 30 mg/kg, route oral; conditions: in vivo, 672 h
Rattus norvegicus [10] = assay: Toxicity in male Wistar rat assessed as epididymine to body weight ratio at 3 mg/kg, po measured after 28 days (reference value: 0.391 +/- 0.017); assay type: organism-based; set-up: dose 3 mg/kg, route oral; conditions: in vivo, 672 h
Rattus norvegicus [11] = assay: Toxicity in male Wistar rat assessed as epididymine to body weight ratio at 30 mg/kg, po measured after 28 days (reference value: 0.391 +/- 0.017); assay type: organism-based; set-up: dose 30 mg/kg, route oral; conditions: in vivo, 672 h
Rattus norvegicus [12] = assay: Toxicity in male Wistar rat assessed as thymus to body weight ratio at 3 mg/kg, po measured after 28 days (reference value: 0.081+/- 0.013); assay type: organism-based; set-up: dose 3 mg/kg, route oral; conditions: in vivo, 672 h
Rattus norvegicus [13] = assay: Toxicity in female Wistar rat assessed as kidney to body weight ratio at 30 mg/kg, po measured after 28 days (reference value: 0.733 +/- 0.007); assay type: organism-based; set-up: dose 30 mg/kg, route oral; conditions: in vivo, 672 h
Rattus norvegicus [14] = assay: Toxicity in female Wistar rat assessed as adrenal to body weight ratio at 3 mg/kg, po measured after 28 days (reference value: 0.028 +/- 0.001); assay type: organism-based; set-up: dose 3 mg/kg, route oral; conditions: in vivo, 672 h
Rattus norvegicus [15] = assay: Toxicity in female Wistar rat assessed as ovary to body weight ratio at 3 mg/kg, po measured after 28 days (reference value: 0.039 +/- 0.005); assay type: organism-based, Female gonad; set-up: dose 3 mg/kg, route oral; conditions: in vivo, 672 h
Rattus norvegicus [16] = assay: Toxicity in female Wistar rat assessed as uterus to body weight ratio at 30 mg/kg, po measured after 28 days (reference value: 0.233 +/- 0.041); assay type: organism-based; set-up: dose 30 mg/kg, route oral; conditions: in vivo, 672 h
Rattus norvegicus [17] = assay: Toxicity in female Wistar rat assessed as thymus to body weight ratio at 3 mg/kg, po measured after 28 days (reference value: 0.094 +/-0.01); assay type: organism-based; set-up: dose 3 mg/kg, route oral; conditions: in vivo, 672 h
Rattus norvegicus [18] = assay: Toxicity in female Wistar rat assessed as change in body weight at 3 mg/kg, po measured after 28 days relative to control; assay type: organism-based; set-up: dose 3 mg/kg, route oral; conditions: in vivo, 672 h
Procedure, shortened: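 Wistar rats received 3 or 30 mg/kg orally for 28 days. Body weight was recorded weekly, and the % change in body weight over the study is tabulated.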

Rattus norvegicus [19] = assay: Toxicity in male Wistar rat assessed as hemoglobin level at 30 mg/kg, po measured after 28 days (reference value: 13.66 +/- 0.23 g/dl); assay type: organism-based; set-up: dose 30 mg/kg, route oral; conditions: in vivo, 672 h
Rattus norvegicus [20] = assay: Toxicity in male Wistar rat assessed as SGPT level at 3 mg/kg, po measured after 28 days (reference value: 34.24 +/- 2.13 U/L); assay type: organism-based; set-up: dose 3 mg/kg, route oral; conditions: in vivo, 672 h
Rattus norvegicus [21] = assay: Toxicity in female Wistar rat assessed as creatinine level at 3 mg/kg, po measured after 28 days (reference value: 0.42 +/- 0.04 mg/dl); assay type: organism-based; set-up: dose 3 mg/kg, route oral; conditions: in vivo, 672 h
Rattus norvegicus [22] = assay: Toxicity in female Wistar rat assessed as creatinine level at 30 mg/kg, po measured after 28 days (reference value: 0.42 +/- 0.04 mg/dl); assay type: organism-based; set-up: dose 30 mg/kg, route oral; conditions: in vivo, 672 h
Rattus norvegicus [23] = assay: Toxicity in female Wistar rat assessed as […] level at 3 mg/kg, po measured after 28 days (reference value: 172.38 +/- 7.18 U/L); assay type: organism-based; set-up: dose 3 mg/kg, route oral; conditions: in vivo, 672 h
Rattus norvegicus [24] = assay: Toxicity in female Wistar rat assessed as albumin level at 30 mg/kg, po measured after 28 days (reference value: 3.92 +/- 0.18 g.dl); assay type: organism-based; set-up: dose 30 mg/kg, route oral; conditions: in vivo, 672 h

Q: Which results are given for CCO[C@@H](Cc1ccc(OCCc2nc(-c3ccc(C)s3)oc2C)cc1)C(=O)O?
A: Emax [1]: 116%; Activity [2]: inactive; half-life [3]: 444 min; Activity (Mus musculus [4]): 7.2%; Activity (Mus musculus [5]): 47.1%; Activity (Mus musculus [6]): 62.2%; Ratio (Rattus norvegicus [7]): 0.223; Ratio (Rattus norvegicus [8]): 0.252; Ratio (Rattus norvegicus [9]): 0.018; Ratio (Rattus norvegicus [10]): 0.36; Ratio (Rattus norvegicus [11]): 0.432; Ratio (Rattus norvegicus [12]): 0.089; Ratio (Rattus norvegicus [13]): 0.915; Ratio (Rattus norvegicus [14]): 0.02; Ratio (Rattus norvegicus [15]): 0.02; Ratio (Rattus norvegicus [16]): 0.189; Ratio (Rattus norvegicus [17]): 0.101; Activity (Rattus norvegicus [18]): 21.77%; Activity (Rattus norvegicus [19]): 12.46 g/dL; Activity (Rattus norvegicus [20]): 28.54 U/L; Activity (Rattus norvegicus [21]): 0.36 mg/dL; Activity (Rattus norvegicus [22]): 0.41 mg/dL; Activity (Rattus norvegicus [23]): 248.13 U/L; Activity (Rattus norvegicus [24]): 4.12 g/dL
